# Data taken from ChEMBL document CHEMBL3046112, “Comparative study of antimicrobial peptides to control citrus postharvest decay caused by Penicillium digitatum” (J Agric Food Chem, 2007).
# Activity calls are given as the source filed them. The calls are words filed in the database; no cut-off is given here.
# Legend:
# [1] = Toxicity in Homo sapiens (human) RBCs assessed as hemolytic activity; format: cell-based; conditions: erythrocyte
# Penicillium digitatum [2] = assay: Fungicidal activity against Penicillium digitatum PHI-26 conidia assessed as reduction in conidia viability at 4 uM incubated for 16 hr by colony count assay relative to untreated control; format: functional
# Summary of the method: (§1)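 P. digitatum conidia (10^4 mL-1) were incubated with peptide (for example 4, 16 or 64 µM) in sterile distilled water for 16 h at room temperature, in triplicate. Samples were then serially diluted and spread on peptide-free PDA to count CFU. Results are given as mean CFU mL-1 ± SD compared with a no-peptide control.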
# Penicillium digitatum [3] = assay: Fungicidal activity against Penicillium digitatum PHI-26 conidia assessed as inhibition of conidia viability incubated for 16 hr by colony count assay; format: functional, organism-based; summary of the method: as §1
# Escherichia coli = assay: Antimicrobial activity against Escherichia coli DH5[alpha] assessed as microbial growth inhibition after 4 days by microtiter plate assay; format: functional; conditions: 96 h
# Summary of the method: (§2)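 Microtiter dose–response assay, as previously described. Peptide stocks were 1 mM in 5 mM MOPS pH 7. P. digitatum conidia came from 7–10-day PDA cultures grown at 24 °C and were counted with a hematocytometer. Yeast (YPD, 30 °C) and E. coli (LB, 37 °C) were grown to stationary phase and diluted. Growth was read as OD492 in triplicate. MIC: lowest concentration with no growth after 4 days in all independent experiments, each repeated at least three times.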
# Saccharomyces cerevisiae = assay: Antimicrobial activity against Saccharomyces cerevisiae FY1679 assessed as microbial growth inhibition after 4 days by microtiter plate assay; format: functional; conditions: FY1679, 96 h; summary of the method: as §2
# Penicillium digitatum [4] = assay: Antimicrobial activity against Penicillium digitatum PHI-26 assessed as microbial growth inhibition after 4 days by microtiter plate assay; format: functional; summary of the method: as §2
# [5] = Toxicity in Homo sapiens (human) RBCs assessed as hemolytic activity at 100 uM; format: cell-based; conditions: erythrocyte
# Penicillium digitatum [6] = assay: Antimicrobial activity against Penicillium digitatum PHI-26 assessed as inhibition of orange postharvest decay progression progression at 4 uM pre-incubated with fungus for 16 hr measured 7 days post fungal inoculation by orange fruit decay assay; format: functional, organism-based
# Summary of the method: (§3)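 Orange fruit inoculation (Navelina, Navelate or Lanelate). Each fruit was wounded about 3 mm deep at four equatorial sites. 5 µL of inoculum (10^4 conidia mL-1 with peptide in water, preincubated 16 h at room temperature) went into each wound. Peptide was tested at 32 µM, from 4 to 64 µM, or from 1 to 4 µM. Fruit was held at 20 °C and 90% RH. Infected wounds were scored at 3, 5 and 7 dpi. Three replicas of five fruits each; Tukey mean separation.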
# Penicillium digitatum [7] = assay: Antimicrobial activity against Penicillium digitatum PHI-26 assessed as inhibition of orange postharvest decay progression at 32 uM pre-incubated with fungal conidia for 16 hr by orange fruit decay assay; format: functional, organism-based; summary of the method: as §3
# Penicillium digitatum [8] = assay: Antimicrobial activity against Penicillium digitatum PHI-26 assessed as inhibition of orange postharvest decay progression at 32 uM by orange fruit decay assay; format: functional, organism-based
# Summary of the method: (§4)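 Navelina sweet oranges were wounded about 3 mm deep at four equatorial sites. Each wound received 5 µL of 10^4 conidia mL-1 of PHI-26 mixed with peptide in water, inoculated either at once or after 16 h at room temperature. There were three replicas of five fruits, held at 20 °C and 90% RH. Infected wounds were scored at 3, 5 and 7 dpi as mean % ± SD, with Tukey separation.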
# Penicillium digitatum [9] = assay: Antimicrobial activity against Penicillium digitatum PHI-26 assessed as inhibition of orange postharvest decay progression progression at 2 uM pre-incubated with fungus for 16 hr measured 7 days post fungal inoculation by orange fruit decay assay; format: functional; summary of the method: as §3
# Penicillium digitatum [10] = assay: Antimicrobial activity against Penicillium digitatum PHI-26 assessed as inhibition of orange postharvest decay progression progression at 32 uM measured 7 days post fungal inoculation by orange fruit decay assay; format: functional, organism-based; summary of the method: as §4
Compound,Activity [1],inhibition (Penicillium digitatum [2]),inhibition (Penicillium digitatum [3]),MIC (Escherichia coli) [µM],MIC (Saccharomyces cerevisiae) [µM],"MIC (Penicillium digitatum [4]; PHI-26, 96 h) [µM]",Activity [5],inhibition (Penicillium digitatum [6]),fold change (FC) (Penicillium digitatum [2]),inhibition (Penicillium digitatum [7]),inhibition (Penicillium digitatum [8]),MIC (Penicillium digitatum [4]),inhibition at 2 µM (Penicillium digitatum [9]) [%],inhibition (Penicillium digitatum [10])
CC[C@H](C)[C@H](NC(=O)[C@H](CCCCN)NC(=O)[C@H](CCCCN)NC(=O)[C@H](Cc1ccccc1)NC(=O)[C@H](CC(C)C)NC(=O)[C@H](CCCCN)NC(=O)[C@@H](N)CCCCN)C(=O)N[C@@H](CC(C)C)C(=O)N[C@@H](CCCCN)C(=O)N[C@H](C(=O)N[C@@H](CC(C)C)C(N)=O)C(C)C [KKLFKKILKVL-NH2],Toxic,Active,Active,4,16,4,,,,,,,,
Ac-RFWWFRRR-NH2,,,Active,8,32,4,Non-toxic,Active,2,Active,Active,,,
CC(=O)N[C@H](Cc1cnc[nH]1)C(=O)N[C@H](CCCNC(=N)N)C(=O)N[C@H](CCCCN)C(=O)N[C@H](CCCCN)C(=O)N[C@H](Cc1c[nH]c2ccccc12)C(=O)N[C@H](Cc1ccccc1)C(=O)N[C@H](Cc1c[nH]c2ccccc12)C(N)=O,,,,,,,,,,,,Active,,
CC(=O)N[C@H](CCCNC(=N)N)C(=O)N[C@H](CCCNC(=N)N)C(=O)N[C@H](CCCCN)C(=O)N[C@H](CCCCN)C(=O)N[C@H](Cc1c[nH]c2ccccc12)C(=O)N[C@H](Cc1ccccc1)C(=O)N[C@H](Cc1c[nH]c2ccccc12)C(N)=O,,,,,,,,,,,,Active,,
CC(=O)N[C@@H](Cc1cnc[nH]1)C(=O)N[C@@H](CCCNC(=N)N)C(=O)N[C@@H](CCCCN)C(=O)N[C@@H](CCCCN)C(=O)N[C@@H](Cc1c[nH]c2ccccc12)C(=O)N[C@@H](Cc1ccccc1)C(=O)N[C@@H](Cc1c[nH]c2ccccc12)C(N)=O,Non-toxic,,Active,16,16,4,Non-toxic,Active,2,Active,,,> 50,
CC[C@H](C)[C@H](NC(C)=O)C(=O)N[C@@H](CC(C)C)C(=O)N1CCC[C@H]1C(=O)N[C@@H](Cc1c[nH]c2ccccc12)C(=O)N[C@@H](CCCCN)C(=O)N[C@@H](Cc1c[nH]c2ccccc12)C(=O)N1CCC[C@H]1C(=O)N[C@@H](Cc1c[nH]c2ccccc12)C(=O)N[C@@H](Cc1c[nH]c2ccccc12)C(=O)N1CCC[C@H]1C(=O)N[C@@H](Cc1c[nH]c2ccccc12)C(=O)N[C@@H](CCCNC(=N)N)C(=O)N[C@@H](CCCNC(=N)N)C(N)=O [Indolicidin],,Active,Active,,,,,Active,,,,,,
CC[C@H](C)[C@H](NC(=O)[C@H](CCCCN)NC(=O)[C@H](CCCCN)NC(=O)[C@H](Cc1ccccc1)NC(=O)[C@H](CC(C)C)NC(=O)[C@H](CCCCN)NC(=O)[C@@H](N)CCCCN)C(=O)N[C@@H](CC(C)C)C(=O)N[C@@H](CCCCN)C(=O)N[C@@H](Cc1ccccc1)C(=O)N[C@@H](CC(C)C)C(N)=O [KKLFKKILKFL-NH2],Toxic,Active,Active,4,16,4,,,,,,,,
Ac-RKKWFW-NH2,Non-toxic,,Active,32,32,4,Non-toxic,,2,Active,,,,
CC[C@H](C)[C@H](NC(=O)CN)C(=O)NCC(=O)N[C@@H](C)C(=O)N[C@H](C(=O)N[C@@H](CC(C)C)C(=O)N[C@@H](CCCCN)C(=O)N[C@H](C(=O)N[C@@H](CC(C)C)C(=O)N[C@H](C(=O)N[C@H](C(=O)NCC(=O)N[C@@H](CC(C)C)C(=O)N1CCC[C@H]1C(=O)N[C@@H](C)C(=O)N[C@@H](CC(C)C)C(=O)N[C@H](C(=O)N[C@@H](CO)C(=O)N[C@@H](Cc1c[nH]c2ccccc12)C(=O)N[C@H](C(=O)N[C@@H](CCCCN)C(=O)N[C@@H](CCCNC(=N)N)C(=O)N[C@@H](CCCCN)C(=O)N[C@@H](CCCNC(=N)N)C(=O)N[C@@H](CCC(N)=O)C(=O)N[C@@H](CCC(N)=O)C(N)=O)[C@@H](C)CC)[C@@H](C)CC)[C@@H](C)O)[C@@H](C)O)C(C)C)C(C)C [MELITTIN],Toxic,inactive,inactive,,16,2,,inactive,,inactive,inactive,,,Active
CC(=O)N[C@@H](CCCNC(=N)N)C(=O)N[C@@H](CCCNC(=N)N)C(=O)N[C@@H](CCCCN)C(=O)N[C@@H](CCCCN)C(=O)N[C@@H](Cc1c[nH]c2ccccc12)C(=O)N[C@@H](Cc1ccccc1)C(=O)N[C@@H](Cc1c[nH]c2ccccc12)C(N)=O,Non-toxic,,Active,8,16,4,Non-toxic,Active,2,Active,,,,
